DENV2 CPE – inhibitors of DENV2 cytopathic effect, primary screen, cell-based, plate reader, single concentration. DENV2-infected cells, cytopathic effect rescue. CPE inhibition, % at 9.99 µM. hit rate 1.7% among 350,000. AID 651640, 2012; in the data active = CPE inhibition above about 20%, passing the limit was not always enough; inconclusive = no clear call, values can overlap the other calls; tested in BHK-21 cells;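 also: 0% = median of neutral control wells and 100% = median of positive control wells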
AF4-AF9 inh – inhibitors of AF4 peptide binding to AF9, primary screen, biochemical, AlphaScreen, biotin-AF4 peptide, FLAG-AF9, single point | Protein AF-9 (Homo sapiens), P42568 | inhibition, % at 10 µM | hit rate 0.47% among 350,000 | AID 651704, 2012;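 active = every replicate reaching a set inhibition limit, whatever the replicate mean, cut at about 25% in these data; inconclusive = mean inhibition reaches that limit but some replicates miss it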;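 also: 0% = plate neutral control median and 100% = total signal loss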
Target sequence (P42568 whole entry, looked up): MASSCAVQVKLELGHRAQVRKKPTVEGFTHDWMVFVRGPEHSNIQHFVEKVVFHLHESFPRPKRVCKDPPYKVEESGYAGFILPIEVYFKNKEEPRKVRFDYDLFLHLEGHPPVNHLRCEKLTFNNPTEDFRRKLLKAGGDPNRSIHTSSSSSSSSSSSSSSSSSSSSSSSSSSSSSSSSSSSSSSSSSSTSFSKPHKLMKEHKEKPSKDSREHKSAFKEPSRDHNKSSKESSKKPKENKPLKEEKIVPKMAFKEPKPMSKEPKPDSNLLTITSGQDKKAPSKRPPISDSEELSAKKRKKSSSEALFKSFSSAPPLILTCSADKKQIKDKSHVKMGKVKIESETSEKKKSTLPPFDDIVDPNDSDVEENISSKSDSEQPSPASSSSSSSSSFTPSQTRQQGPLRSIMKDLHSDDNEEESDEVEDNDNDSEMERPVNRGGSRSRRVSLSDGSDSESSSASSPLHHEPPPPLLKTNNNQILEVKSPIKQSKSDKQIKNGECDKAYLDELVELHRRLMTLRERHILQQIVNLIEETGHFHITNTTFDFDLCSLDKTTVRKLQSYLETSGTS
CaV13 FRET inh – Disruptors of the CACNA1D IQ motif to Ca2+-dependent inactivation inhibitor domain association, primary screening, Förster resonance energy transfer in intact living … | inhibition, % at 12.3 µM | HEK cells, CFP/YFP FRET ICDI-IQ, plate reader, 10 min; percent FRET-ratio fall versus neutral wells | hit rate 0.098% among 340,000;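 active = mean replicate inhibition of at least 30% and at least 1% of replicates passing that level; inconclusive = only one of the two criteria is met; inactive = neither criterion is met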;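 also: 0% = median of the neutral control wells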
SIRT5 inh – SIRT5 desuccinylase inhibitors, primary screen, biochemical, fluorescence imaging, single point, set 5; NAD-dependent protein deacylase sirtuin-5, mitochondrial (Homo sapiens), Q9NXA8; inhibition, % at 15 µM; hit rate 1.1% among 330,000; Purified SirT5, succinyl-peptide AMC, trypsin-coupled fluorescence; in the data active = inhibition above about 15%; inconclusive = no clear call, values can overlap the other calls
S100A4 MyoIIA – inhibitors of S100A4-myosin IIA peptide binding, primary screen, biochemical, fluorescence polarization, TAMRA-MyoIIA peptide. inhibition, % at 10.7 µM. hit rate 0.14% among 360,000. AID 652163, 2013;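 active = mean inhibition of at least 70% across replicates, with every replicate also reaching that level; inconclusive = mean inhibition reaches 70% but some replicates fall short; inactive = mean inhibition below 70%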
Target sequence (P26447 whole entry, looked up): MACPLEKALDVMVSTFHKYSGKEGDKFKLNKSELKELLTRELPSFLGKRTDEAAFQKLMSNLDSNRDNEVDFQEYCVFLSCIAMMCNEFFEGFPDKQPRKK
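incubation = readout 5 min after mixing, signal stable up to 60 min | system = S100A4 monomer protein | buffer or medium = HEPES pH 7.2 with CaCl2, KCl, NaCl, DTT, Triton | benchmarks = neutral control DMSO, positive control TFP | also added = fluorescent myosin IIA peptide, 5 nM | compound dosing = one concentration per compound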
* = called active by the depositor; u = inconclusive; x = not tested or not shown; + = active, no number. Rows were chosen to be rich in hits. Some 2.7% of all compounds tested hit in one or more screens of this group.

SMILES	DENV2 CPE	AF4-AF9 inh	CaV13 FRET inh	SIRT5 inh	S100A4 MyoIIA
CCN(C[C@H]1N[C@H](CO)[C@H]1c1ccc(-c2ccc(F)cc2)cc1)C(=O)COC	-3.1	4.2	x	7.9	51.4
COc1ccc(S(=O)(=O)N(C)C[C@H]2Oc3c(NC(=O)CCCCCC(=O)Nc4ccccc4N)cccc3C(=O)N([C@H](C)CO)C[C@@H]2C)cc1	4.4	-1.7	x	-2.6	-12.9
CC(=O)OC1CCC2C3CCC4=CC(=O)CCC4(C)C3CCC2(C)[C@]1(C)O (some centres not stated)	105.7*	-0.1	-8.7	-3.2	0.6
C=CCNC(=O)[C@H]1[C@@H]2C(=O)O[C@@H](c3ccccc3)[C@@H](c3ccccc3)N2[C@@H](c2ccc(O)cc2)[C@]12C(=O)Nc1ccc(C#CCCO)cc12	-8.0	1.6	x	4.1	6.2
C[C@@H]1CN([C@@H](C)CO)C(=O)Cc2cc(NS(=O)(=O)c3ccc(Cl)cc3)ccc2O[C@H]1CN(C)Cc1ccc(Cl)c(Cl)c1	0.8	-1.1	x	25.7*	14.5
C[C@H]1CN([C@@H](C)CO)C(=O)Cc2cc(NC(=O)c3ccncc3)ccc2O[C@H]1CN(C)CC1CCCCC1	-10.2	-0.9	x	11.3	19.7
Cc1ccccc1-c1cnc2c(c1)C(=O)N([C@H](C)CO)C[C@H](C)[C@H](CN(C)Cc1cccnc1)O2	18.0	-4.1	x	1.5	-2.5
COc1ccc(S(=O)(=O)N(C)C[C@@H]2OCCCC[C@H](C)Oc3ccc(NS(=O)(=O)c4ccccc4)cc3C(=O)N([C@H](C)CO)C[C@H]2C)cc1	8.5	1.5	x	7.8	-0.3
O=C(Cc1ccccn1)NCC[C@H]1CC[C@H](NC(=O)Nc2ccc(Cl)cc2)[C@@H](CO)O1	2.9	-18.6	x	0.6	-3.9
CO[C@@H]1CC[C@H]2CCOc3c(C#N)cccc3C(=O)N(C)[C@H](C)C(=O)N(C)C[C@@H]1O2	-4.4	4.6	x	-11.8	-2.3
CN1CCN(C(=O)C[C@@H]2CC[C@H]3[C@@H](COC[C@H](O)CN3C(=O)C3CCCC3)O2)CC1	76.1*	-0.1	x	-0.5	-54.2
CCOC(=O)Nc1ccc(C(=O)Oc2ccccc2)c(O)c1	-3.9	-3.5	-7.7	-2.9	2.5
O=C(O)c1ccccc1N/N=C/c1cc(Br)cc(Br)c1O	3.8	30.1*	-3.1	-3.8	1.4
OC[C@@H]1[C@@H](c2ccc(-c3ccccc3F)cc2)[C@@H]2CN(Cc3ccncc3)CCCCN12	22.3*	x	x	x	x
C[C@@H]1CN([C@H](C)CO)C(=O)c2cccc(NC(=O)NC3CCCCC3)c2O[C@@H]1CN(C)Cc1ccc(Oc2ccccc2)cc1	-1.7	3.1	x	19.7*	-10.1
CN(C)CC(=O)Nc1ccc2c(c1)[C@H]1C[C@@H](CC(=O)NCc3ccncc3)O[C@@H](CO)[C@H]1O2	x	-0.6	x	x	x
CC(NC(=O)c1ccccc1F)c1nnc(SCC(=O)Nc2nnc(C3CC3)s2)n1C (configuration not stated)	5.7	-28.0	-15.1	-6.2	93.3*
O=C(c1ccc(F)cc1)N1CCCCN2[C@@H](CO)[C@H](c3ccc(C#CC4(O)CCCC4)cc3)[C@@H]2C1	4.9	-0.7	x	-5.6	-0.5
O=C(C[C@H]1CC[C@@H]2[C@H](COC[C@H](O)CN2S(=O)(=O)c2ccc(F)cc2)O1)NCc1ccc(Cl)c(Cl)c1	-4.2	6.8	x	1.1	-7.4
CC(=O)NC(CCc1ccc(Cl)c(Cl)c1)c1cccc(O)c(=O)c1 (configuration not stated)	u	30.4*	-5.2	x	-2.8
C[C@H](CO)N1C[C@H](C)[C@H](CN(C)Cc2ccncc2)Oc2ncc(/C=C/c3ccccc3)cc2C1=O	23.1*	4.7	x	-7.5	8.7
CC1CCN(C(=O)COc2cccc3c2CCN(Cc2ccccc2)C3=O)CC1	-0.5	0.8	91.4*	-6.9	-2.9
COC(=O)C[C@H]1CC[C@H]2[C@@H](COC[C@H](O)CN2CCC(F)(F)F)O1	-0.4	0.7	x	4.0	-11.8
C[C@@H]1CN([C@H](C)CO)C(=O)c2cccc(NC(=O)c3ccc(-c4nccs4)cc3)c2O[C@H]1CN(C)C(=O)Nc1ccc2c(c1)OCO2	-7.6	0.8	x	-0.8	-0.6
CO[C@@H]1CN(C)C(=O)c2cc(NC(C)=O)ccc2OC[C@@H](C)N(C(=O)C2CCC2)C[C@H]1C	-5.5	-2.0	x	-2.8	11.2
SMILES	DENV2 CPE	AF4-AF9 inh	CaV13 FRET inh	SIRT5 inh	S100A4 MyoIIA
CCOC(=O)Cc1csc(NC(=O)Cn2cnc3c2c(=O)n(C)c(=O)n3C)n1	x	-0.5	7.1	25.3*	2.7
Cc1ccc(S(=O)(=O)Nc2ccc3c(c2)CC(=O)N([C@H](C)CO)C[C@@H](C)[C@@H](CN(C)Cc2ccc(Oc4ccccc4)cc2)O3)cc1	38.2*	0.5	x	0.8	3.4
C[C@@H]1CN([C@H](C)CO)C(=O)c2cc(C#CCN(C)C)cnc2O[C@H]1CN(C)Cc1ccc(-c2ccccc2)cc1	-8.0	26.7*	x	-5.9	-0.2
Cc1cccc(OC(=O)Nc2ccc(C(=O)O)c(O)c2)c1	13.5	-2.8	-7.1	34.7*	-11.5
COC1=C/C(=C/c2c(N)n3nc(CC(=O)N4CCCC4)sc3nc2=O)C=CC1=O	-2.3	-5.6	-3.2	29.8*	0.0
CCCN(C)C[C@H]1Oc2cc(C#Cc3cccnc3)ccc2S(=O)(=O)N([C@H](C)CO)C[C@H]1C	-7.1	0.2	x	7.0	0.3
Nc1cc2c(cc1Cl)-c1ccccc1C2=NO	0.2	7.2	-9.7	23.7*	3.1
C[C@H](CO)N1C[C@H](C)[C@@H](CN(C)S(=O)(=O)c2ccc(Cl)cc2)OCCCC[C@H](C)Oc2ccc(NC(=O)Cc3ccccc3)cc2C1=O	1.5	3.4	x	8.3	-2.4
COc1ccccc1CN(C)C[C@H]1OCc2ccccc2-c2c(n(C)c3ccccc23)C(=O)N([C@@H](C)CO)C[C@@H]1C	-8.9	10.2	x	9.5	9.3
CN(C[C@H]1[C@H](c2ccccc2)[C@@H](CO)N1C(=O)C1CCC1)C(=O)c1ccccn1	9.6	-3.6	x	15.7*	8.3
O=C(C[C@H]1CC[C@H](NC(=O)C2CCOCC2)[C@@H](CO)O1)NCC1CC1	34.3*	-2.0	x	-0.4	-4.2
CC(=O)Nc1cccc(NC(=O)c2ccc(C)c([N+](=O)[O-])c2)c1	6.7	-8.8	8.7	16.6*	-1.5
COc1ccc(S(=O)(=O)N(C)C[C@H]2OCCCC[C@H](C)Oc3ccc(NC(=O)Nc4ccc(F)cc4)cc3C(=O)N([C@H](C)CO)C[C@@H]2C)cc1	2.3	-1.0	x	16.6*	-19.0
NC(=O)c1ccc2c(=O)n3c(-c4cc(Cl)c(N)c(Cl)c4)csc3nc2c1	u	-4.9	-4.6	x	-0.1
COc1ccc2c3c([nH]c2c1)[C@H](CO)N(C(=O)Nc1ccc(F)cc1)CC31CN(Cc2cc(-c3ccccc3)on2)C1	50.2*	-3.6	x	-0.9	-1.2
O=C(NCc1ccccc1)c1ccc2c(c1)C(=O)N(Cc1cccnc1)C2=O	u	-0.9	-2.8	1.7	5.9
Cc1cccc(Oc2nccc(C(F)(F)F)c2C(=O)Nc2ccc(F)cc2F)c1	32.4*	-1.1	-2.6	-2.1	-2.7
O=C(NCc1ccc(F)cc1)C(c1ccco1)N(C(=O)c1csnn1)C1CC1 (configuration not stated)	19.2	-0.4	-2.2	-1.8	-1.6

Compound activity deposited in PubChem BioAssay by Broad Institute.
